Reference: ChEMBL document CHEMBL2203081 (Bioorg Med Chem Lett, 2012)

Key:
[1] = molecular target: Casein kinase I isoform gamma-2 (Homo sapiens) (UniProt P78368); assay: Inhibition of CSNK1G2 assessed as residual activity at 10 uM relative to control
Outline: (§1)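 Competition kinase-binding assay (KINOMEscan) across a non-redundant panel of 329 kinases beyond the radiometric panel; residual binding expressed relative to control.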

[2] = molecular target: Casein kinase II subunit alpha' (Homo sapiens) (UniProt P19784); assay: Inhibition of CSNK2A2 assessed as residual activity at 10 uM relative to control; outline: as §1
Brain = assay: AUClast in Swiss albino mouse brain at 10 mg/kg, po; format: ADME, organism-based; set-up: time 0 - last, dose 10 mg/kg, route oral; conditions: in vivo
Outline: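 Male Swiss Albino mice, single dose given intravenously (1 mg/kg) or orally (10 mg/kg). Drug measured in plasma and brain, with AUClast taken for each. The brain/plasma ratio is based on AUClast, and oral bioavailability is derived from the IV and PO plasma data.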

[3] = molecular target: Leucine-rich repeat serine/threonine-protein kinase 2 (Mus musculus) (UniProt Q5S006); assay: Inhibition of LRRK2 in Swiss mouse 3T3 cells assessed as inhibition of Ser910 autophosphorylation after 90 mins by immunoblot method; format: cell-based; conditions: NIH3T3
[4] = molecular target: Mitogen-activated protein kinase 14 (Homo sapiens) (UniProt Q16539); assay: Inhibition of p38a MAPK assessed as residual activity at 1 uM
[5] = molecular target: Inhibitor of nuclear factor kappa-B kinase subunit alpha (Homo sapiens) (UniProt O15111); assay: Inhibition of IKK-alpha assessed as residual activity at 10 uM relative to control
[6] = molecular target: Citron Rho-interacting kinase (Homo sapiens) (UniProt O14578); assay: Inhibition of CIT assessed as residual activity at 10 uM relative to control
[7] = molecular target: Serine/threonine-protein kinase OSR1 (Homo sapiens) (UniProt O95747); assay: Inhibition of OSR1 assessed as residual activity at 10 uM relative to control
[8] = molecular target: T1, Ephrin type-B receptor 3 (Homo sapiens) (UniProt P54753); assay: Inhibition of EPHB3 assessed as residual activity at 10 uM relative to control; outline: as §1
T1 sequence (whole entry): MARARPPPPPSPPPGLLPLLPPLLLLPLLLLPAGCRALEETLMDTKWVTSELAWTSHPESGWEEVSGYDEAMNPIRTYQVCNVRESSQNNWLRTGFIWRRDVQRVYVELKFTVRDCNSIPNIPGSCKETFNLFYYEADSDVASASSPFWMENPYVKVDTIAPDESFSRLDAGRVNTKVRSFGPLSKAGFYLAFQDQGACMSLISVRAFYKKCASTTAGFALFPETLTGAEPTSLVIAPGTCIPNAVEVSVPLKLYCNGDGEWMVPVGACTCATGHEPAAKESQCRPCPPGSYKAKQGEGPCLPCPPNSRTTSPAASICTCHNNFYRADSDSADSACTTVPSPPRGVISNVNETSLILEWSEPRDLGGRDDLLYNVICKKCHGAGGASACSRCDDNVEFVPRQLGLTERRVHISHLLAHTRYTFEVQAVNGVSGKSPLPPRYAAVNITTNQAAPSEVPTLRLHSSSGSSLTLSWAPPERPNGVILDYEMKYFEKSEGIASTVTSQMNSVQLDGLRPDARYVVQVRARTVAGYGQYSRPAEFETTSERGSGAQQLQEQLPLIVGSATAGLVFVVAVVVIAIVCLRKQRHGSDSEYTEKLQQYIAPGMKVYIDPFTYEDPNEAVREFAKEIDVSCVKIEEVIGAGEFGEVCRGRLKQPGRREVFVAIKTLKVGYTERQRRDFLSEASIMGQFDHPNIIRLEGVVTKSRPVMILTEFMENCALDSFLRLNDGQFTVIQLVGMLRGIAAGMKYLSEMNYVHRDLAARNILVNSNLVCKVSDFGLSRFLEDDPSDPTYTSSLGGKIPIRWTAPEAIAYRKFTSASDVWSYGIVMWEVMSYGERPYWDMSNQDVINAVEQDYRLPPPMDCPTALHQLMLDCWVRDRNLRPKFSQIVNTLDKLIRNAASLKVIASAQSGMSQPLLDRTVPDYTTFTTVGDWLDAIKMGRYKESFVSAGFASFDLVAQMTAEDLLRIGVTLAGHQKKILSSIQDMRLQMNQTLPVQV

[9] = molecular target: Serine/threonine-protein kinase pim-1 (Homo sapiens) (UniProt P11309); assay: Inhibition of PIM1 assessed as residual activity at 1 uM
Chain of Serine/threonine-protein kinase pim-1 (Homo sapiens) (P11309 whole entry, looked up): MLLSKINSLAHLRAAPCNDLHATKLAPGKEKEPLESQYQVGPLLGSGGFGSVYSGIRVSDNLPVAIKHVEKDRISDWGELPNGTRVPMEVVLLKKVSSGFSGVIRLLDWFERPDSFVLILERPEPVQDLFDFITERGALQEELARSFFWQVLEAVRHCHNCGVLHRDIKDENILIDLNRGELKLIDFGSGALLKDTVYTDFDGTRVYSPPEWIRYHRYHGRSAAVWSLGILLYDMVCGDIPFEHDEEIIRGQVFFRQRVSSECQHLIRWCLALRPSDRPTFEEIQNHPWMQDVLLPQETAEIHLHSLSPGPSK

Chain of Leucine-rich repeat serine/threonine-protein kinase 2 (Mus musculus) (Q5S006 whole entry): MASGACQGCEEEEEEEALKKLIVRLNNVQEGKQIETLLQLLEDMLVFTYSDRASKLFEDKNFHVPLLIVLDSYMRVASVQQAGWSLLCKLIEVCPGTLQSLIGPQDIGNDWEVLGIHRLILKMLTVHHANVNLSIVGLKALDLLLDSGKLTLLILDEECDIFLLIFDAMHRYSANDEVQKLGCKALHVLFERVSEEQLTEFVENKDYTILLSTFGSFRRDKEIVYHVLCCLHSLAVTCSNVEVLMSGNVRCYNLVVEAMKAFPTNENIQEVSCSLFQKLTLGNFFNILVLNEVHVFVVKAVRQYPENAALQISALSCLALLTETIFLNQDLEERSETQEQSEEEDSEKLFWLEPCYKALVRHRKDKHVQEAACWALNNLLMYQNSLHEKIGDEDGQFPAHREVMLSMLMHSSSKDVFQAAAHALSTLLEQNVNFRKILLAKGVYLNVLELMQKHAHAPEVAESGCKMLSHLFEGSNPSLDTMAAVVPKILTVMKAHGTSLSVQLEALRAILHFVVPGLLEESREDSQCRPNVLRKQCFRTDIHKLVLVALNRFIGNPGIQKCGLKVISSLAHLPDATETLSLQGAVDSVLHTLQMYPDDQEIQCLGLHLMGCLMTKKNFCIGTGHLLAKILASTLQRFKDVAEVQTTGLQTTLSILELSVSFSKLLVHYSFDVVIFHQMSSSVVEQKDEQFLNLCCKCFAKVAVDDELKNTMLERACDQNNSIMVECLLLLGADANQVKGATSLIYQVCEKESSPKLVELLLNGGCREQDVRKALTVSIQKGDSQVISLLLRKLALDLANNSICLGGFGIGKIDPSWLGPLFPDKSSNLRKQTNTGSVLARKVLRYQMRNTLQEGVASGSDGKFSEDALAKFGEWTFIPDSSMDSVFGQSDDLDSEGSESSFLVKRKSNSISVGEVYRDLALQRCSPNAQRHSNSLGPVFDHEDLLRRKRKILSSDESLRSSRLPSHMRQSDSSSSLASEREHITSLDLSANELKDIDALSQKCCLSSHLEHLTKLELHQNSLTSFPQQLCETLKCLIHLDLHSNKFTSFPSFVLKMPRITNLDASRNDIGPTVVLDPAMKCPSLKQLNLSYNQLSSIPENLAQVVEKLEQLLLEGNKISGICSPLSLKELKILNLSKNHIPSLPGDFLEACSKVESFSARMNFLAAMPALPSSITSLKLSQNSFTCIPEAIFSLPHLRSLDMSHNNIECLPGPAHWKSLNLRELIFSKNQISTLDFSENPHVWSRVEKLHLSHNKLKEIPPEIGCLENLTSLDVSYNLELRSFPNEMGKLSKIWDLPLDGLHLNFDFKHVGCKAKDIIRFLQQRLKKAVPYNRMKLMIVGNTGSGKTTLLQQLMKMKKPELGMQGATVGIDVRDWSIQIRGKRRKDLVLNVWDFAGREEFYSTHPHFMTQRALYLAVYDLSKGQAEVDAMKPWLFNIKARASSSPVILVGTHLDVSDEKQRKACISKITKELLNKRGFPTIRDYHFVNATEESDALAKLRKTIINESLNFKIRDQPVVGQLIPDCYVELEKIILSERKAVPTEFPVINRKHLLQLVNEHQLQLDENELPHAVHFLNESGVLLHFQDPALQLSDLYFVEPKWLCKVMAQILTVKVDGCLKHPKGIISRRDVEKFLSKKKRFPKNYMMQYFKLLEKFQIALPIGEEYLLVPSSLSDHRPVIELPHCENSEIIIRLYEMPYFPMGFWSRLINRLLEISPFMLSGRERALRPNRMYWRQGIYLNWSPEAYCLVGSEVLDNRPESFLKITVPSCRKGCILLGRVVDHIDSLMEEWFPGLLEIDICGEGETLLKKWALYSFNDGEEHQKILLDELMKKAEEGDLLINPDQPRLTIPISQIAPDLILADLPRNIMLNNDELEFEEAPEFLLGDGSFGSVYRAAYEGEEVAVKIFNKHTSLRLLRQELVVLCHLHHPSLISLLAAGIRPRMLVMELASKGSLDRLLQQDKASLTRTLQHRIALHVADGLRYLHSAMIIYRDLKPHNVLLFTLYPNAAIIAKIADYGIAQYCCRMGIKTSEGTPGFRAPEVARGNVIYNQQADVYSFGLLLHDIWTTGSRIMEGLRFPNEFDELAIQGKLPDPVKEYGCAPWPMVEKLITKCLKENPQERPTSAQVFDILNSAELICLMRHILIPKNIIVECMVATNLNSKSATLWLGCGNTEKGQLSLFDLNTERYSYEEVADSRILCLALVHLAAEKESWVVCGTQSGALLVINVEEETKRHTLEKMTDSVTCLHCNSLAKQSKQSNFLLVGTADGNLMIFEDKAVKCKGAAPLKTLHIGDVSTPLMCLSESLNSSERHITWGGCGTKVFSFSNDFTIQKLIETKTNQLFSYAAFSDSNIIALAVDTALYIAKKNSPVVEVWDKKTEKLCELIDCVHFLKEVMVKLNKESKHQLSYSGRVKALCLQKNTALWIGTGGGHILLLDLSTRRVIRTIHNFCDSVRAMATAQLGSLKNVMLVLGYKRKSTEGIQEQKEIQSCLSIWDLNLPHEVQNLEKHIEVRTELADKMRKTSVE
Chain of Casein kinase I isoform gamma-2 (Homo sapiens) (P78368 whole entry, looked up, canonical isoform): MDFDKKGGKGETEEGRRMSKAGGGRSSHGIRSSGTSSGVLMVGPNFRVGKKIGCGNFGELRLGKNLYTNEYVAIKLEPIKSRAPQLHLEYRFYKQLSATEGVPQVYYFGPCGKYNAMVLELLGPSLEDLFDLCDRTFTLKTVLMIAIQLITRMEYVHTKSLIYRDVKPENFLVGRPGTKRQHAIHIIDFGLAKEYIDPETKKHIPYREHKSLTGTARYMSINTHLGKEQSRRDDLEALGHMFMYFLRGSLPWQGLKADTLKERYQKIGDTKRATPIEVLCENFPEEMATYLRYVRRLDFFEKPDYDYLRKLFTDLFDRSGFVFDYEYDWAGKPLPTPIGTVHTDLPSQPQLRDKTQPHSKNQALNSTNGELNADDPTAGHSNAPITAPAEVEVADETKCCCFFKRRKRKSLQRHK
Chain of Serine/threonine-protein kinase OSR1 (Homo sapiens) (O95747 2-527 limits assumed): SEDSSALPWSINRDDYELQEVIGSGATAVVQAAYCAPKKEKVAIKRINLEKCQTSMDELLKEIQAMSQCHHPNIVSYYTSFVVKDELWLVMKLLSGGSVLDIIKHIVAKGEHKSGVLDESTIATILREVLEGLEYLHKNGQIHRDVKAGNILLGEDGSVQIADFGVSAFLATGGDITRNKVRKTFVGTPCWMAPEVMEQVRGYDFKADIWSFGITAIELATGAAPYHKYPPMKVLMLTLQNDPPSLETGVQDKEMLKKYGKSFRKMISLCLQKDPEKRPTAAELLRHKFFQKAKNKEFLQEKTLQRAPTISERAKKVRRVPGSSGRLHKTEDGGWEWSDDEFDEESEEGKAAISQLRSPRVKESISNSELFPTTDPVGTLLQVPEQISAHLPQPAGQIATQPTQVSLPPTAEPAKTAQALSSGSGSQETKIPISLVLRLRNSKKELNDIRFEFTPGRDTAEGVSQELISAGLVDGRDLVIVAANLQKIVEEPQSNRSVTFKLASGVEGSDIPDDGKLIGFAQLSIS
Chain of Casein kinase II subunit alpha' (Homo sapiens) (P19784 whole entry, looked up): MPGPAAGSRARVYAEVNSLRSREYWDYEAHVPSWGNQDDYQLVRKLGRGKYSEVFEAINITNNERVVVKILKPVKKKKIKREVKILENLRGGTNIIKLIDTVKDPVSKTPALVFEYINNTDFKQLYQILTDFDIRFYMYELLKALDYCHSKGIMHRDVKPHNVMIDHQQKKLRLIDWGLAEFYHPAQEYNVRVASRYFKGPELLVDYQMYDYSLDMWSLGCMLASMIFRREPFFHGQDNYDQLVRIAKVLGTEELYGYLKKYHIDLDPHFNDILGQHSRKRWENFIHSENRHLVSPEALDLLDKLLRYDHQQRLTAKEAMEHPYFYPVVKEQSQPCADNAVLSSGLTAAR
Chain of Mitogen-activated protein kinase 14 (Homo sapiens) (Q16539 whole entry): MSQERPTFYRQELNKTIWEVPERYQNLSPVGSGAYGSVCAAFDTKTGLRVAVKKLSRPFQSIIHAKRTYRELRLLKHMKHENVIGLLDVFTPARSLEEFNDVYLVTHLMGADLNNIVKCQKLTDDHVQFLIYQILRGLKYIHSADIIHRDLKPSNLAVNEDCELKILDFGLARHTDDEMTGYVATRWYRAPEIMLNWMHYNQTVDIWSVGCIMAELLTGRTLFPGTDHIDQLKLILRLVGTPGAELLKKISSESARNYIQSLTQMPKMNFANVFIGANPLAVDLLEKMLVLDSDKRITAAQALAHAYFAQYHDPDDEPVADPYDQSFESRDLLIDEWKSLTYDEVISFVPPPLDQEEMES

Question: With O=C(Nc1cccnc1)c1cc(-c2ccnc(F)c2)ccc1OCc1ccccc1 as the molecule, how does the Activity [1] read?
Answer: 27%

Question: And the Activity [2]?
Answer: 70%

Question: What about the AUClast (Brain) of the same molecule?
Answer: 1.5394 µg·h/mL

Question: And the inhibition [3]?
Answer: Dose-dependent effect

Question: And the Activity [4]?
Answer: 101%

Question: And the Activity [5]?
Answer: 58%

Question: And the Activity [6]?
Answer: 48%

Question: What about the Activity [7] of the same molecule?
Answer: 63%

Question: What about the Activity [8] of the same molecule?
Answer: 67%

Question: What about the Activity [9] of the same molecule?
Answer: 102%
